Measured values as given in ChEMBL document CHEMBL1140918, “Candidate selection and preclinical evaluation of N-tert-butyl isoquine (GSK369796), an affordable and effective 4-aminoquinoline antimalarial for the 21st century” (J Med Chem, 2009).
Active and inactive are the calls of the source. The calls are words filed in the database; no cut-off is given here.

What was measured:
Plasmodium falciparum [1] = experiment: Antimalarial activity against chloroquine-sensitive Plasmodium falciparum 3D7 in human erythrocytes after 48 hrs by [3H]hypoxanthine uptake; assay type: functional, organism-based
Method in brief: (§1)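 P. falciparum grown in human erythrocytes in RPMI 1640 with 25 mM HEPES, 32 mM NaHCO3 and 10% human serum, gassed 3% O2/4% CO2/93% N2. Assay at 2% parasitemia, 0.5% hematocrit, drug stocks in DMSO diluted in medium, in triplicate. After 24 h at 37 °C, [3H]-hypoxanthine added and incubation continued 24 h. Scintillation counting; IC50 by probit interpolation of log dose-response, three independent experiments.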

Plasmodium falciparum [2] = experiment: Antimalarial activity against chloroquine-sensitive Plasmodium falciparum HB3 in human erythrocytes after 48 hrs by [3H]hypoxanthine uptake; assay type: functional, organism-based; method in brief: as §1
Plasmodium falciparum [3] = experiment: Antimalarial activity against chloroquine-resistant Plasmodium falciparum K1 in human erythrocytes after 48 hrs by [3H]hypoxanthine uptake; assay type: functional, organism-based; method in brief: as §1
Plasmodium berghei = experiment: Antimalarial activity as reduced parasitaemia against Plasmodium berghei ANKA infected CD1 mice (Mus musculus) after 4 days; assay type: functional; details: 96 h
Method in brief: (§2)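 Standard Peters 4-day test in female age-matched CD1 mice, randomised into groups of 5. Mice were infected iv on day 0 with 6.4 × 10^6 or 10.0 × 10^6 parasites (P. berghei or P. yoelii) from infected donors. Peripheral-blood parasitaemia was read by flow cytometry at day 4 and compared with vehicle-treated groups. Doses ranged up to 40 mg/kg.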

Plasmodium yoelii [4] = experiment: Antimalarial activity as reduced parasitaemia against Plasmodium yoelii 17X infected CD1 mice (Mus musculus) after 4 days; assay type: functional; details: 96 h
Plasmodium yoelii [5] = experiment: Antimalarial activity as ED100 in peripheral blood against Plasmodium yoelii 17X infected CD1 mice (Mus musculus) after 4 days; assay type: functional
Heme [6] = experiment: Binding affinity to heme in DMSO assessed as equilibrium constant by UV-visible spectrophotometry; set-up: scale not given here
Method in brief: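 Haem titrations were run in buffered 40% DMSO so that haem stays monomeric and aggregation and μ-oxo dimer formation are minimised. Binding data were fitted mathematically to two alternative binding-process models to pick the best fit.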

Plasmodium yoelii [7] = experiment: Antimalarial activity as reduced parasitaemia at day 4 against Plasmodium yoelii 17X infected CD1 mice (Mus musculus) at 40 mg/kg; assay type: functional, organism-based; set-up: dose 40 mg/kg; method in brief: as §2
Heme [8] = experiment: Binding affinity to heme in 12 mM SDS surfactant assessed as equilibrium constant by UV-visible spectrophotometry

CCN(CC)Cc1cc(Nc2ccnc3cc(Cl)ccc23)ccc1O.Cl
IC50 (Plasmodium falciparum [1]): 11.2 nM
IC50 (Plasmodium falciparum [2]): 9.6 nM
IC50 (Plasmodium falciparum [3]): 15.5 nM
ED50 (Plasmodium berghei): 2.1 mg/kg
ED90 (Plasmodium berghei): 3.2 mg/kg
ED50 (Plasmodium yoelii [4]): 2.6 mg/kg
ED90 (Plasmodium yoelii [4]): 3.7 mg/kg
Activity (Plasmodium yoelii [5]): >40 mg/kg
Activity (Heme [6]): 4.4

C=C[C@H]1CN2CC[C@H]1C[C@H]2[C@H](O)c1ccnc2ccc(OC)cc12
Activity (Heme [6]): 4.4

CC(C)(C)NCc1cc(Nc2ccnc3cc(Cl)ccc23)ccc1F
Activity (Plasmodium yoelii [7]): inactive

OC(c1cc(C(F)(F)F)nc2c(C(F)(F)F)cccc12)C1CCCCN1 (stereo not drawn)
Activity (Heme [6]): 3.84

c1ccncc1
Activity (Heme [8]): 2.24
